Measured values: ChEMBL document CHEMBL1212834, “Pyrido[2,3-b]pyrazines, discovery of TRPV1 antagonists with reduced potential for the formation of reactive metabolites” (Bioorg Med Chem Lett, 2010)
Active and inactive are the calls of the source. The rule behind the calls is not given here.

Legend:
[1] = biological target: Transient receptor potential cation channel subfamily V member 1 (Homo sapiens, UniProt Q8NER1); assay: Antagonist activity at human TRPV1 assessed as inhibition of capsaicin-induced receptor activation by FLIPR assay; format: functional
Chain of Transient receptor potential cation channel subfamily V member 1 (Homo sapiens, UniProt Q8NER1) (Q8NER1 whole entry): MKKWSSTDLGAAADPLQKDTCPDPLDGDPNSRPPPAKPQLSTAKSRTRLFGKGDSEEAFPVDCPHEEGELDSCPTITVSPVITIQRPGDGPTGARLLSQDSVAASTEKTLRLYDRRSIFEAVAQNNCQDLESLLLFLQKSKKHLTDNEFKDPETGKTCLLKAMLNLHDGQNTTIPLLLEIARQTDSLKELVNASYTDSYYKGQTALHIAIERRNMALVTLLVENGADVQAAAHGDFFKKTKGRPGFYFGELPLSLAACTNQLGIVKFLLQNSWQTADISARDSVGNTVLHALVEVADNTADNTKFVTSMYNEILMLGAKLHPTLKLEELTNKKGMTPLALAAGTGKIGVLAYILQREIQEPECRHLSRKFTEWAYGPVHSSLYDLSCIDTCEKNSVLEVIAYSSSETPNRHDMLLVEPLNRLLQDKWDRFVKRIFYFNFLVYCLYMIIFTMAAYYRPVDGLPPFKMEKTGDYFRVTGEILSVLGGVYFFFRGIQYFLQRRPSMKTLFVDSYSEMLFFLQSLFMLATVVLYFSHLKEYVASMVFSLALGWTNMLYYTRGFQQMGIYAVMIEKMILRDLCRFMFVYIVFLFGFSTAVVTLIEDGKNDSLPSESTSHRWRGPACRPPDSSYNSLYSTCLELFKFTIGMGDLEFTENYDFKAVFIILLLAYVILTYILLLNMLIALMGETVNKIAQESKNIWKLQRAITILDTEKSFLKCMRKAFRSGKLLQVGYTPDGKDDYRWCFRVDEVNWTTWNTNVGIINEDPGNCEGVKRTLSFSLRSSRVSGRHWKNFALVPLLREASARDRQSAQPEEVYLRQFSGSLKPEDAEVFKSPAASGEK
Outline: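 Human TRPV1 activated by capsaicin; inhibition read by FLIPR. IC50 is the mean of ≥3 experiments.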

[2] = biological target: Transient receptor potential cation channel subfamily V member 1 (Rattus norvegicus, UniProt O35433); format: functional, tissue-based, Sprague-Dawley, Dorsal root ganglion
Chain of Transient receptor potential cation channel subfamily V member 1 (Rattus norvegicus, UniProt O35433) (O35433 whole entry): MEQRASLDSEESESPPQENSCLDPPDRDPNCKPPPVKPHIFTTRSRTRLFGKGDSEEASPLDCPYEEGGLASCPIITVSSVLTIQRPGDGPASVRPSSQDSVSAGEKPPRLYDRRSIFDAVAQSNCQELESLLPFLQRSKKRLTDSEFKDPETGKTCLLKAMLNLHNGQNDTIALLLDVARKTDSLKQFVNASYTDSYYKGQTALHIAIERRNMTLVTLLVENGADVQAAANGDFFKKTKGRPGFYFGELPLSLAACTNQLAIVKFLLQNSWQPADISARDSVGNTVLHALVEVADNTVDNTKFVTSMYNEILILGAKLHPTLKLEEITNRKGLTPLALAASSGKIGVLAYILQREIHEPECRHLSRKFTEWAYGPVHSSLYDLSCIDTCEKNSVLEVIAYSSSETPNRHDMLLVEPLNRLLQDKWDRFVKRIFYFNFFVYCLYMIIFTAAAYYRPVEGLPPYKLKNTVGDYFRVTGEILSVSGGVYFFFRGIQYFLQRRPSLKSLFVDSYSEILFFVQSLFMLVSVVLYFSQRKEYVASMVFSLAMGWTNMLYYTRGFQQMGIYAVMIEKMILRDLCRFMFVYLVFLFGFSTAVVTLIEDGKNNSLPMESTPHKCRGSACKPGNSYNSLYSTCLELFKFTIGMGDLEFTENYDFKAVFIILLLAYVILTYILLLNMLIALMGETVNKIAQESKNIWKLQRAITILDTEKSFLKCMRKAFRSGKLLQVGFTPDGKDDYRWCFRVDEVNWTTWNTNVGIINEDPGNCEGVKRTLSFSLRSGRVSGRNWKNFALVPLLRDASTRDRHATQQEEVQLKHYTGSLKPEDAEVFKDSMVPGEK

Rattus norvegicus [3] = assay: Antiinflammatory activity in Sprague-Dawley rat assessed as inhibition of carrageenan-induced thermal hyperalgesia at 3 mg/kg, po administered 3.5 hrs after carrageenan challenge measured after 5 hrs; format: functional
Outline: (§1)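 Rat carrageenan-induced thermal hyperalgesia. Dosed orally as a suspension in 0.5% methocel; % inhibition reported at each dose.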

Rattus norvegicus [4] = assay: Antiinflammatory activity in Sprague-Dawley rat assessed as inhibition of carrageenan-induced thermal hyperalgesia at 0.3 mg/kg, po administered 3.5 hrs after carrageenan challenge measured after 5 hrs; format: functional; outline: as §1
[5] = Metabolic stability in rat liver microsomes assessed as compound remaining after 10 min; format: ADME, Microsome; details: read-out: Stability
Liver microsomes = assay: Metabolic stability in human liver microsomes assessed per mg of protein after 1 hr
Rattus norvegicus [6] = species on record: Rattus norvegicus; details: 20 mg/kg
Rattus norvegicus [7] = assay: Plasma concentration in Sprague-Dawley rat carrageenan-induced thermal hyperalgesia model at 1 mg/kg, po; format: ADME, organism-based; set-up: dose 1 mg/kg, route oral; details: in vivo
Outline: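 Plasma sampled immediately after the carrageenan thermal hyperalgesia experiment, following oral dosing as a suspension in 0.5% methocel.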

Rattus norvegicus [8] = assay: Plasma concentration in Sprague-Dawley rat carrageenan-induced thermal hyperalgesia model at 3 mg/kg, po; format: ADME, organism-based; set-up: dose 3 mg/kg, route oral; details: in vivo
Outline: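 Rats given compound orally as a suspension in 0.5% methocel in the carrageenan-induced thermal hyperalgesia model. Plasma sampled immediately after the CITH experiment.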

Rattus norvegicus [9] = assay: Antiinflammatory activity in Sprague-Dawley rat assessed as inhibition of carrageenan-induced thermal hyperalgesia at 1 mg/kg, po administered 3.5 hrs after carrageenan challenge measured after 5 hrs; format: functional; outline: as §1

Row | Compound | IC50 [1] | IC50 [2] | other results
1 | NC(=O)c1nc(Nc2ccnc3nc(-c4ncccc4C(F)(F)F)ccc23)ncc1C(F)(F)F | 48.7 nM | Not Active | 
2 | FC(F)(F)c1cnc(Nc2ccnc3nc(-c4ncccc4C(F)(F)F)ccc23)cn1 | 5.5 nM |  | IC50 ([2]; read-out: IC50): 6.3 nM
3 | N#Cc1cnc(-c2cnc3c(Nc4ccc(C(F)(F)F)cn4)ccnc3n2)c(C(F)(F)F)c1 | 15 nM | Not Active | 
4 | FC(F)(F)c1csc(Nc2ccnc3nc(-c4ncccc4C(F)(F)F)ccc23)n1 | 47 nM | Not Active | 
5 | N#Cc1nc(Nc2ccnc3nc(-c4ncccc4C(F)(F)F)ccc23)ncc1C(F)(F)F | 25.4 nM | Not Active | 
6 | FC(F)(F)c1cnc(Nc2ccnc3nc(-c4ncccc4C(F)(F)F)ccc23)nc1Cl | 81 nM | Not Active | 
7 | FC(F)(F)c1ccc(Nc2ccnc3nc(-c4ncccc4C(F)(F)F)cnc23)nc1 | 0.2 nM | Not Active | inhibition in vivo at 3 mg/kg (Rattus norvegicus [3]): 134%; inhibition in vivo at 0.3 mg/kg (Rattus norvegicus [4]): 85%; remaining at 10 min [5]: 100%; Stability (Liver microsomes): < 5 pmol
8 | FC(F)(F)c1cnc(Nc2ccnc3nc(-c4ncccc4C(F)(F)F)ccc23)nc1 | 4.4 nM |  | inhibition in vivo at 3 mg/kg (Rattus norvegicus [3]): 78%; IC50 ([2]; read-out: IC50): 4.6 nM; remaining at 10 min [5]: 100%; Stability (Liver microsomes): 204 pmol
9 | COc1ccc2cc([C@H](C)C(=O)O)ccc2c1 |  |  | inhibition (Rattus norvegicus [6]): Active
10 | FC(F)(F)c1ccc(Nc2ccnc3nc(-c4ncccc4C(F)(F)F)ccc23)nc1 |  |  | INH (Inhibition of MAOB): 2.2 nM; concentration (Rattus norvegicus [7]): 300 nM; inhibition in vivo at 3 mg/kg (Rattus norvegicus [3]): 115%; concentration (Rattus norvegicus [8]): 1400 nM; IC50 ([2]; read-out: IC50): 3.2 nM; remaining at 10 min [5]: 100%; inhibition in vivo at 1 mg/kg (Rattus norvegicus [9]): 66%; Stability (Liver microsomes): 169 pmol
11 | FC(F)(F)c1ccc(Nc2ccnc3nc(-c4ncc(Br)cc4C(F)(F)F)cnc23)nc1 | 30 nM | Not Active | 
12 | C[C@@H]1CN(c2ncccc2C(F)(F)F)CCN1C(=O)Nc1ccc(C(F)(F)F)cc1 |  |  | INH (Inhibition of MAOB): 17 nM

Further lines, with some results ahead:

Row | IC50 [1] | IC50 [2] | Compound | other results
13 | 8.4 nM |  | FC(F)(F)c1ccc(Nc2ccnc3nc(-c4nnccc4C(F)(F)F)ccc23)nc1 | IC50 ([2]; read-out: IC50): 7.1 nM
14 | 161 nM | Not Active | FC(F)(F)c1ccc(Nc2ccnc3nc(-c4ccncc4C(F)(F)F)ccc23)nc1 | 
15 | 607 nM | Not Active | O=C(O)c1ccnc(-c2ccc3c(Nc4ccc(C(F)(F)F)cn4)ccnc3n2)c1C(F)(F)F | 
16 | 13 nM | Not Active | NC(=O)c1ccnc(-c2ccc3c(Nc4ccc(C(F)(F)F)cn4)ccnc3n2)c1C(F)(F)F | 
17 | 134 nM | Not Active | FC(F)(F)c1ccc(Nc2ccnc3nc(-c4ncncc4C(F)(F)F)ccc23)nc1 | 
18 | 27 nM | Not Active | O=C(O)c1cnc(-c2cnc3c(Nc4ccc(C(F)(F)F)cn4)ccnc3n2)c(C(F)(F)F)c1 | 
19 | 1450 nM | Not Active | O=C(O)c1nc(Nc2ccnc3nc(-c4ncccc4C(F)(F)F)ccc23)ncc1C(F)(F)F | 
20 | 12 nM | Not Active | FC(F)(F)c1ccc(Nc2ccnc3nc(-c4ncsc4C(F)(F)F)ccc23)nc1 | remaining at 10 min [5]: 100%; Stability (Liver microsomes): 356 pmol
